Reference: article PMC3286832 (Nature Communications, 2011)
Where a chain is given by its changes, count along the chain named. Numbers in names are those of the source.

B1: GLP–N: N-terminal fragment of GLP (residues 191–280) containing K205 (protein)
chain: LPAPGADVKVHRARKTMPKSVVGLHAASKDPREVREARDHKEPKEEINKNISDFGRQQLLPPFPSLHQSLPQNQCYMATTKSQTACLPFV
modifications: left off: GST, end not stated, kept
B2: GLP–N K205R: methylation deficient K205R mutant of GLP–N (protein, UniProt Q9H9B1 191-280, looked up, variant K205R)
chain: B1 chain with K15R
B3: GLP–N K205-methylated: GLP–N methylated in vitro at K205 (protein, UniProt Q9H9B1 191-280, looked up, fragment)
chain: B1 chain
modifications: K205 methylated
B4: G9a: H3K9 methyltransferase G9a (protein, UniProt Q96KQ7 2-1210, looked up)
Histone-lysine …: AAAAGAAAAAAAEGEAPAEMGALLLEKETRGATERVHGSLGDTPRSEETLPKATPDSLEPAGPSSPASVTVTVGDEGADTPVGATPLIGDESENLEGDGDLRGGRILLGHATKSFPSSPSKGGSCPSRAKMSMTGAGKSPPSVQSLAMRLLSMPGAQGAAAAGSEPPPATTSPEGQPKVHRARKTMSKPGNGQPPVPEKRPPEIQHFRMSDDVHSLGKVTSDLAKRRKLNSGGGLSEELGSARRSGEVTLTKGDPGSLEEWETVVGDDFSLYYDSYSVDERVDSDSKSEVEALTEQLSEEEEEEEEEEEEEEEEEEEEEEEEDEESGNQSDRSGSSGRRKAKKKWRKDSPWVKPSRKRRKREPPRAKEPRGVNGVGSSGPSEYMEVPLGSLELPSEGTLSPNHAGVSNDTSSLETERGFEELPLCSCRMEAPKIDRISERAGHKCMATESVDGELSGCNAAILKRETMRPSSRVALMVLCETHRARMVKHHCCPGCGYFCTAGTFLECHPDFRVAHRFHKACVSQLNGMVFCPHCGEDASEAQEVTIPRGDGVTPPAGTAAPAPPPLSQDVPGRADTSQPSARMRGHGEPRRPPCDPLADTIDSSGPSLTLPNGGCLSAVGLPLGPGREALEKALVIQESERRKKLRFHPRQLYLSVKQGELQKVILMLLDNLDPNFQSDQQSKRTPLHAAAQKGSVEICHVLLQAGANINAVDKQQRTPLMEAVVNNHLEVARYMVQRGGCVYSKEEDGSTCLHHAAKIGNLEMVSLLLSTGQVDVNAQDSGGWTPIIWAAEHKHIEVIRMLLTRGADVTLTDNEENICLHWASFTGSAAIAEVLLNARCDLHAVNYHGDTPLHIAARESYHDCVLLFLSRGANPELRNKEGDTAWDLTPERSDVWFALQLNRKLRLGVGNRAIRTEKIICRDVARGYENVPIPCVNGVDGEPCPEDYKYISENCETSTMNIDRNITHLQHCTCVDDCSSSNCLCGQLSIRCWYDKDGRLLQEFNKIEPPLIFECNQACSCWRNCKNRVVQSGIKVRLQLYRTAKMGWGVRALQTIPQGTFICEYVGELISDAEADVREDDSYLFDLDNKDGEVYCIDARYYGNISRFINHLCDPNIIPVRVFMLHQDLRFPRIAFFSSRDIRTGEELGFDYGDRFWDIKSKYFTCQCGSEKCKHSAEAIALEQSRLARLDPHPELLPELGSLPPVNT
B5: G9a double mutant (Y1067V/Y1154F): G9a double mutant coexpressed with hDNMT3A (protein, UniProt Q96KQ7 2-1210, looked up, variant Y1067V Y1154F)
Histone-lysine …: B4 Histone-lysine … with Y1066V, Y1153F
B6: GLP: G9a-like protein, wild-type (protein)
chain: MAAADAEAVPARGEPQQDCCVKTELLGEETPMAADEGSAEKQAGEAHMAADGETNGSCENSDASSHANAAKHTQDSARVNPQDGTNTLTRIAENGVSERDSEAAKQNHVTADDFVQTSVIGSNGYILNKPALQAQPLRTTSTLASSLPGHAAKTLPGGAGKGRTPSAFPQTPAAPPATLGEGSADTEDRKLPAPGADVKVHRARKTMPKSVVGLHAASKDPREVREARDHKEPKEEINKNISDFGRQQLLPPFPSLHQSLPQNQCYMATTKSQTACLPFVLAAAVSRKKKRRMGTYSLVPKKKTKVLKQRTVIEMFKSITHSTVGSKGEKDLGASSLHVNGESLEMDSDEDDSEELEEDDGHGAEQAAAFPTEDSRTSKESMSEADRAQKMDGESEEEQESVDTGEEEEGGDESDLSSESSIKKKFLKRKGKTDSPWIKPARKRRRRSRKKPSGALGSESYKSSAGSAEQTAPGDSTGYMEVSLDSLDLRVKGILSSQAEGLANGPDVLETDGLQEVPLCSCRMETPKSREITTLANNQCMATESVDHELGRCTNSVVKYELMRPSNKAPLLVLCEDHRGRMVKHQCCPGCGYFCTAGNFMECQPESSISHRFHKDCASRVNNASYCPHCGEESSKAKEVTIAKADTTSTVTPVPGQEKGSALEGRADTTTGSAAGPPLSEDDKLQGAASHVPEGFDPTGPAGLGRPTPGLSQGPGKETLESALIALDSEKPKKLRFHPKQLYFSARQGELQKVLLMLVDGIDPNFKMEHQNKRSPLHAAAEAGHVDICHMLVQAGANIDTCSEDQRTPLMEAAENNHLEAVKYLIKAGALVDPKDAEGSTCLHLAAKKGHYEVVQYLLSNGQMDVNCQDDGGWTPMIWATEYKHVDLVKLLLSKGSDINIRDNEENICLHWAAFSGCVDIAEILLAAKCDLHAVNIHGDSPLHIAARENRYDCVVLFLSRDSDVTLKNKEGETPLQCASLNSQVWSALQMSKALQDSAPDRPSPVERIVSRDIARGYERIPIPCVNAVDSEPCPSNYKYVSQNCVTSPMNIDRNITHLQYCVCIDDCSSSNCMCGQLSMRCWYDKDGRLLPEFNMAEPPLIFECNHACSCWRNCRNRVVQNGLRARLQLYRTRDMGWGVRSLQDIPPGTFVCEYVGELISDSEADVREEDSYLFDLDNKDGEVYCIDARFYGNVSRFINHHCEPNLVPVRVFMAHQDLRFPRIAFFSTRLIEAGEQLGFDYGERFWDIKGKLFSCRCGSPKCRHSSAALAQRQASAAQEAQEDGLPDTSSAAAADPL
modifications: left off: HA, end not stated, kept
B7: GLP K205R: HA–GLP K205R mutant (protein)
chain: B6 chain with K205R
modifications: left off: HA, end not stated, kept
B8: GLP K209R: HA–GLP K209R mutant (protein)
chain: B6 chain with K209R
modifications: left off: HA, end not stated, kept
B9: GLP K199R: HA–GLP K199R mutant (protein)
chain: B6 chain with K199R
modifications: left off: HA, end not stated, kept

What was measured:
MPP8 = experiment: In vitro GST pull-down of GLP–N with in vitro translated MPP8; assay type: binding; settings: GST–GLP–N (residues 191–280), in vitro translated 35S–MPP8, autoradiography
Procedure, shortened: (§1)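 GST–hGLP–N (residues 191–280, WT or K205R; 3 μg) was premethylated with 3 μg 6xHis–hGLP–SET (residues 955–1,298) and 1.5 mM AdoMet at 30 °C for 2 h. It was immobilised on glutathione agarose (4 °C, 1 h, 1 M NaCl buffer) and washed. Beads were incubated with in vitro translated 35S-labelled full-length MPP8 (WT or W80A) at 4 °C for 2 h, washed with 300 mM NaCl binding buffer, and analysed by SDS–PAGE autoradiography. Input was 5%.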

GLP catalytic SET domain = GLP catalytic SET domain (Homo sapiens, UniProt Q9H9B1); experiment: In vitro methylation assay with GLP catalytic SET domain; assay type: biochemical; settings: [methyl-3H]AdoMet, SDS–PAGE and fluorography / autoradiogram
Procedure, shortened: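 E. coli-expressed hG9a or hGLP SET domain (1.6 μM) was incubated with 13.0 μM substrate (mDnmt3a N-terminal fragments or other GST-tagged proteins) and 2.8 μM [methyl-3H]AdoMet in 20 mM Tris–HCl pH 8.5 at 30 °C for 8 min. Products were resolved by SDS–PAGE and detected by fluorography/autoradiography.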

MPP8–W80A = experiment: GST pull-down of GLP–N with MPP8-W80A; assay type: binding; settings: in vitro translated 35S–MPP8–W80A
Procedure, shortened: as §1

[1] = test system: hDNMT3A K47 methylation in 293T cells; experiment: Methylation in 293T cells; assay type: cell-based, human; settings: coexpression in 293T cells, metabolic labelling with 3H-Met or western blot
Procedure, shortened: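 GLP stable knockdown 293T cells expressed Myc-hDNMT3A (WT or K47R), with or without Flag-GLP or G9a, for 36 h. Cells were starved 30 min in methionine-free medium with cycloheximide (100 μg ml−1) and chloramphenicol (40 μg ml−1), then labelled 4 h with 10 μCi ml−1 L-[methyl-3H]methionine. Myc-hDNMT3A was immunoprecipitated with anti-Myc, washed with 600 mM NaCl IPH buffer, and detected by autoradiography.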

[2] = test system: MPP8–GLP interaction in 293T cells; experiment: Co-immunoprecipitation of MPP8 and GLP in 293T cells; assay type: cell-based, human
Procedure, shortened: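 293T cells (parental, or MPP8 stable knockdown for the chromodomain W80A mutant) were cotransfected with Flag-MPP8 and HA-GLP (WT, K199R, K205R or K209R) for 48 h. Lysates were immunoprecipitated with 1 μg anti-HA or anti-Flag on protein-G agarose, washed with IPH containing 300 or 600 mM NaCl, and analysed by western blot. Input was 5%.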

| Molecule | interaction with MPP8–W80A in GST pull-down (MPP8–W80A) | methylation of hDNMT3A in cells [1] | MPP8–GLP interaction in cells [2] | other results |
| --- | --- | --- | --- | --- |
| B1 | no interaction was observed |  |  | interaction with MPP8 in GST pull-down (MPP8): a robust direct interaction between GLP–N and MPP8 was observed only when K205 methylation occurs; methylation by GLP (GLP catalytic SET domain): is methylated in vitro by recombinant GLP–SET domain |
| B2 | no interaction was observed |  |  | interaction with MPP8 in GST pull-down (MPP8): completely lost the interaction with MPP8; methylation by GLP (GLP catalytic SET domain): completely abolishes this GLP-catalyzed methylation |
| B3 | no interaction was observed |  |  |  |
| B4 |  | markedly increased |  |  |
| B5 |  | failed to methylate K47 |  |  |
| B6 |  | markedly increased |  |  |
| B7 |  |  | impairs GLP–MPP8 interaction in cells |  |
| B8 |  |  | had little effect |  |
| B9 |  |  | had little effect |  |
